ChEMBL document CHEMBL2069278, “Novel substituted benzothiophene and thienothiophene carboxanilides and quinolones: synthesis, photochemical synthesis, DNA-binding properties, antitumor evaluation and 3D-derived QSAR analysis” (J Med Chem, 2012)
Active and inactive are the calls of the source. The rule behind the calls is not given here.

What follows are compounds tested on Nucleic Acid (assay: Binding affinity to calf thymus DNA assessed as change in melting temperature at drug/base pair ratio of 0.025 by UV-visible spectrophotometric analysis). Details: Bos taurus.
Assay type: nucleic-acid assay
Method in brief: (§1)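 Melting: 20 μM CT-DNA or poly(dAdT)2 alone or with compound (drug/base pair ratio 0.01−0.5) in BPE buffer (6 mM Na2HPO4, 2 mM NaH2PO4, 1 mM EDTA, pH 7.1); A260 read each minute from 20 to 100 °C at 1 °C/min; Tm from midpoint of hyperchromic transition (first-derivative plots); ΔTm = Tm[drug+DNA] − Tm[DNA alone].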
O=c1[nH]c2ccc(C3=NCCN3)cc2c2c1sc1cc(C3=NCCN3)ccc12 was tested, and the ΔTm was 0 °C.
O=c1[nH]c2ccc(C3=NCCN3)cc2c2c1sc1ccccc12 was tested, and the ΔTm was 0.9 °C.

Each compound was assayed on MOLT-4 (assay: Cytotoxicity against human MOLT4 cells after 72 hrs by MTT assay). Details: MOLT-4, 72 h.
Assay type: functional, cell-based
Method in brief: (§2)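 Cells seeded on day 0 at 1 × 10^4 to 3 × 10^4 cells/mL (adherent lines in DMEM, MOLT-4 in suspension in RPMI, 10% FBS, 37 °C, 5% CO2); 10-fold dilutions 10−8–10−4 M for 72 h; MTT, OD 570 nm; percentage growth versus time-zero and control; IC50 by linear regression; quadruplicate, at least two experiments.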
Compound Cc1ccc2c(Cl)c(C(=O)Nc3ccc(C(=O)NCCCN(C)C)cc3)sc2c1 has an IC50 of 2000 nM.
Cn1c(=O)c2sc3ccccc3c2c2cc(C3=NCCN3)ccc21 showed an IC50 of 400 nM.
Compound CN(C)CCCNC(=O)c1ccc2[nH]c(=O)c3sc4cc(Br)ccc4c3c2c1 has an IC50 of 1000 nM.
In the case of O=c1[nH]c2ccc(C3=NCCN3)cc2c2c1sc1cc(C3=NCCN3)ccc12, the IC50 is reported as 3000 nM.
Compound O=c1[nH]c2ccc(C3=NCCN3)cc2c2c1sc1ccccc12 has an IC50 of 800 nM.

The compounds below were run on HCT-116 (assay: Cytotoxicity against human HCT116 cells after 72 hrs by MTT assay). Details: HCT-116, 72 h.
Assay type: functional, cell-based
Method in brief: as §2
Cc1ccc2c(Cl)c(C(=O)Nc3ccc(C(=O)NCCCN(C)C)cc3)sc2c1 was tested, and the IC50 was 3000 nM.
Cn1c(=O)c2sc3ccccc3c2c2cc(C3=NCCN3)ccc21 gave an IC50 of 400 nM.
CN(C)CCCNC(=O)c1ccc2[nH]c(=O)c3sc4cc(Br)ccc4c3c2c1 gave an IC50 of 400 nM.
For O=c1[nH]c2ccc(C3=NCCN3)cc2c2c1sc1cc(C3=NCCN3)ccc12, the IC50 was no less than 10000 nM.
With O=c1[nH]c2ccc(C3=NCCN3)cc2c2c1sc1ccccc12 the IC50 was 900 nM.

These compounds were tested on SW-620 (assay: Cytotoxicity against human SW620 cells after 72 hrs by MTT assay). Details: SW-620, 72 h.
Assay type: functional, cell-based
Method in brief: as §2
In the case of Cc1ccc2c(Cl)c(C(=O)Nc3ccc(C(=O)NCCCN(C)C)cc3)sc2c1, the IC50 is reported as 2000 nM.
Cn1c(=O)c2sc3ccccc3c2c2cc(C3=NCCN3)ccc21 gave an IC50 of 200 nM.
Compound CN(C)CCCNC(=O)c1ccc2[nH]c(=O)c3sc4cc(Br)ccc4c3c2c1 has an IC50 of 400 nM.
Work on O=c1[nH]c2ccc(C3=NCCN3)cc2c2c1sc1cc(C3=NCCN3)ccc12 yielded an IC50 of no less than 10000 nM.
With O=c1[nH]c2ccc(C3=NCCN3)cc2c2c1sc1ccccc12 the IC50 was 700 nM.

What follows are compounds tested on MCF7 (assay: Cytotoxicity against human MCF7 cells after 72 hrs by MTT assay). Details: MCF7, 72 h.
Assay type: functional, cell-based
Method in brief: as §2
Cc1ccc2c(Cl)c(C(=O)Nc3ccc(C(=O)NCCCN(C)C)cc3)sc2c1 was tested, and the IC50 was 3000 nM.
For Cn1c(=O)c2sc3ccccc3c2c2cc(C3=NCCN3)ccc21, the IC50 was 1300 nM.
In the case of CN(C)CCCNC(=O)c1ccc2[nH]c(=O)c3sc4cc(Br)ccc4c3c2c1, the IC50 is reported as 2000 nM.
O=c1[nH]c2ccc(C3=NCCN3)cc2c2c1sc1cc(C3=NCCN3)ccc12 was tested, and the IC50 was no less than 10000 nM.
O=c1[nH]c2ccc(C3=NCCN3)cc2c2c1sc1ccccc12 gave an IC50 of 1400 nM.

These compounds were tested on NCI-H460 (assay: Cytotoxicity against human H460 cells after 72 hrs by MTT assay). Details: NCI-H460, 72 h.
Assay type: functional, cell-based
Method in brief: as §2
Cc1ccc2c(Cl)c(C(=O)Nc3ccc(C(=O)NCCCN(C)C)cc3)sc2c1 showed an IC50 of 2000 nM.
Cn1c(=O)c2sc3ccccc3c2c2cc(C3=NCCN3)ccc21 was tested, and the IC50 was 600 nM.
Work on CN(C)CCCNC(=O)c1ccc2[nH]c(=O)c3sc4cc(Br)ccc4c3c2c1 yielded an IC50 of 2000 nM.
O=c1[nH]c2ccc(C3=NCCN3)cc2c2c1sc1cc(C3=NCCN3)ccc12 gave an IC50 of no less than 10000 nM.
O=c1[nH]c2ccc(C3=NCCN3)cc2c2c1sc1ccccc12 gave an IC50 of 1600 nM.

These compounds were tested on Nucleic Acid (assay: Binding affinity to calf thymus DNA assessed as change in melting temperature at drug/base pair ratio of 0.01 by UV-visible spectrophotometric analysis). Details: Bos taurus.
Assay type: nucleic-acid assay
Method in brief: as §1
For O=c1[nH]c2ccc(C3=NCCN3)cc2c2c1sc1cc(C3=NCCN3)ccc12, the ΔTm was 0 °C.
In the case of O=c1[nH]c2ccc(C3=NCCN3)cc2c2c1sc1ccccc12, the ΔTm is reported as 0 °C.

What follows are compounds tested on Nucleic Acid (assay: Binding affinity to radiolabeled Pvu2 DNA after 15 mins by Dnase1 footprinting assay). Details: not given.
Assay type: nucleic-acid assay
Method in brief: (§3)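 265 bp EcoRI/PvuII pBluescript fragment, 3′-end labeled with α-[32P]dATP by Klenow. Compounds at increasing concentrations pre-equilibrated with DNA 15 min at 37 °C, then DNase I (final 0.002 unit/mL) in 20 mM NaCl, 2 mM MgCl2, 2 mM MnCl2, pH 7.3, 4 min digestion; products resolved on denaturing 8% polyacrylamide/8 M urea gel, G-track for base positions.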
With Cn1c(=O)c2sc3ccccc3c2c2cc(C3=NCCN3)ccc21 the Activity was “Active”.
For O=c1[nH]c2ccc(C3=NCCN3)cc2c2c1sc1cc(C3=NCCN3)ccc12, the Activity was “Active”.
O=c1[nH]c2ccc(C3=NCCN3)cc2c2c1sc1ccccc12 was tested, and the Activity was “Active”.

Each compound was assayed against DNA topoisomerase 2-alpha (Homo sapiens) (UniProt P11388) (assay: Inhibition of human topoisomerase 2-mediated DNA cleavage at 50 uM incubated for 45 mins followed by enzyme addition measured after 30 mins by agarose gel electrophoresis). Details: not given.
Sequence of DNA topoisomerase 2-alpha (Homo sapiens) (P11388 whole entry): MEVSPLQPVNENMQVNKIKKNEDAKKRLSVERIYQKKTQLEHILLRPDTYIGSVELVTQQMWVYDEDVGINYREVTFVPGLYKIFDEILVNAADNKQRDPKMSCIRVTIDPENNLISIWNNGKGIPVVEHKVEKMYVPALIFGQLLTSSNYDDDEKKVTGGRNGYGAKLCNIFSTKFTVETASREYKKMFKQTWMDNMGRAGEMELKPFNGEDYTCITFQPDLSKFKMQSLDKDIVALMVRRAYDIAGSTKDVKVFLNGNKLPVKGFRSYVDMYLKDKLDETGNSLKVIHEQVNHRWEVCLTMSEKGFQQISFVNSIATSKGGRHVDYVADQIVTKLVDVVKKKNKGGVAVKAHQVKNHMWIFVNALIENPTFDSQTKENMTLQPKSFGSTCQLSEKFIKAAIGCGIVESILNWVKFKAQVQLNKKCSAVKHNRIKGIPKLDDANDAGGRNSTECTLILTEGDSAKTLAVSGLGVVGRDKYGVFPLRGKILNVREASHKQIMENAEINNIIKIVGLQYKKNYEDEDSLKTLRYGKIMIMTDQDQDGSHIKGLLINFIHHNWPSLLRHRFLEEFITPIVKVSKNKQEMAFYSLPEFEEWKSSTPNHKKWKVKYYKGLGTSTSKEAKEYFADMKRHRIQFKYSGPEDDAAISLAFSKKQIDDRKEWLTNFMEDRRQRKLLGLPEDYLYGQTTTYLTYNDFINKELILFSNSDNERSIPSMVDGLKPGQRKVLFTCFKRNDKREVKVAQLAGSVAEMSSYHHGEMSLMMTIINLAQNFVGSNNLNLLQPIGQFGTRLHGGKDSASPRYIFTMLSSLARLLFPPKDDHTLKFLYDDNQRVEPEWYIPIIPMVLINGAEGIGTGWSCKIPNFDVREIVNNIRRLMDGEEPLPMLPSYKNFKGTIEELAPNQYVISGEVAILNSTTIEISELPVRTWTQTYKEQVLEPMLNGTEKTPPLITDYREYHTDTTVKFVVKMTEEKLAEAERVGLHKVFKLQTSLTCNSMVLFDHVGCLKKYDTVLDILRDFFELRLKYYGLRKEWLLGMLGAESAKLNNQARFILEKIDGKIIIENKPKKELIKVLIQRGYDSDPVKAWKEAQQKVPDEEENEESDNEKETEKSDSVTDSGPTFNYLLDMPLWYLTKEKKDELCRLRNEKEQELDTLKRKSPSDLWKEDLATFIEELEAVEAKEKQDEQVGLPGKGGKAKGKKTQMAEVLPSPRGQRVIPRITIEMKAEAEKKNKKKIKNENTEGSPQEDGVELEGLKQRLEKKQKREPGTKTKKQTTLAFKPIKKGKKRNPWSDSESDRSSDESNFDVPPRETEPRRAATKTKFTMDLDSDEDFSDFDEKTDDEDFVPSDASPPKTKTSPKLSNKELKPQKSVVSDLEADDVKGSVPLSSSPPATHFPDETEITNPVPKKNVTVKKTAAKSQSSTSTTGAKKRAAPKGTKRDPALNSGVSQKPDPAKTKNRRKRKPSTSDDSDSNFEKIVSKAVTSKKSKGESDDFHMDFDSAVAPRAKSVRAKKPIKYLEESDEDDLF
Method in brief: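 Compounds (50 μM) incubated with 350 ng supercoiled pUC19 before topoisomerase II addition; gel quantified for percentage poisoning normalized to etoposide at the same concentration.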
In the case of Cn1c(=O)c2sc3ccccc3c2c2cc(C3=NCCN3)ccc21, the inhibition is reported as “inactive”.
With O=c1[nH]c2ccc(C3=NCCN3)cc2c2c1sc1cc(C3=NCCN3)ccc12 the inhibition was “Active”.
O=c1[nH]c2ccc(C3=NCCN3)cc2c2c1sc1ccccc12 was tested, and the inhibition was “Active”.

What follows are compounds tested on HCT-116 (assay: Induction of cell cycle arrest in human HCT116 cells assessed as accumulation at G1 phase at 1 to 5 uM by propidium iodide based flow cytometry). Details: TDE = time-dependent effect.
Assay type: functional
Method in brief: (§4)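 HCT116 cells (2 × 10^5 per well) treated after 24 h with 1 or 5 μM for 24 and 48 h; floating and attached cells pooled, fixed in 70% ethanol, stained with 50 μg/mL propidium iodide plus RNase A; 20 000 events by flow cytometry; phase percentages from DNA histograms; duplicate, repeated at least twice.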
In the case of Cn1c(=O)c2sc3ccccc3c2c2cc(C3=NCCN3)ccc21, the Activity is reported as “tde”.
In the case of O=c1[nH]c2ccc(C3=NCCN3)cc2c2c1sc1ccccc12, the Activity is reported as “tde”.

The compounds below were run on HCT-116 (assay: Induction of cell cycle arrest in human HCT116 cells assessed as accumulation at G2/M phase at 1 to 5 uM by propidium iodide based flow cytometry). Details: TDE = time-dependent effect.
Assay type: functional
Method in brief: as §4
With Cn1c(=O)c2sc3ccccc3c2c2cc(C3=NCCN3)ccc21 the Activity was “tde”.
O=c1[nH]c2ccc(C3=NCCN3)cc2c2c1sc1ccccc12 was tested, and the Activity was “tde”.

What follows are compounds tested on HCT-116 (assay: Induction of cell cycle arrest in human HCT116 cells assessed as accumulation at G1 phase after 24 to 48 hrs by propidium iodide based flow cytometry). Details: not given.
Assay type: functional
Method in brief: as §4
Cn1c(=O)c2sc3ccccc3c2c2cc(C3=NCCN3)ccc21 was tested, and the Activity was “Dose-dependent effect”.
With O=c1[nH]c2ccc(C3=NCCN3)cc2c2c1sc1ccccc12 the Activity was “Dose-dependent effect”.

Each compound was assayed on HCT-116 (assay: Induction of cell cycle arrest in human HCT116 cells assessed as accumulation at G2/M phase after 24 to 48 hrs by propidium iodide based flow cytometry). Details: not given.
Assay type: functional
Method in brief: as §4
In the case of Cn1c(=O)c2sc3ccccc3c2c2cc(C3=NCCN3)ccc21, the Activity is reported as “Dose-dependent effect”.
For O=c1[nH]c2ccc(C3=NCCN3)cc2c2c1sc1ccccc12, the Activity was “Dose-dependent effect”.

The compounds below were run on Nucleic Acid (assay: Binding affinity to calf thymus DNA assessed as change in melting temperature at drug/base pair ratio of 0.1 by UV-visible spectrophotometric analysis). Details: Bos taurus.
Assay type: nucleic-acid assay
Method in brief: as §1
With O=c1[nH]c2ccc(C3=NCCN3)cc2c2c1sc1cc(C3=NCCN3)ccc12 the ΔTm was 15.7 °C.
In the case of O=c1[nH]c2ccc(C3=NCCN3)cc2c2c1sc1ccccc12, the ΔTm is reported as 4.9 °C.

The compounds below were run on Nucleic Acid (assay: Binding affinity to AT rich site of Pvu2 DNA by densitometric analysis). Details: not given.
Assay type: nucleic-acid assay
Method in brief: as §3
Cn1c(=O)c2sc3ccccc3c2c2cc(C3=NCCN3)ccc21 was tested, and the Activity was “inactive”.
In the case of O=c1[nH]c2ccc(C3=NCCN3)cc2c2c1sc1cc(C3=NCCN3)ccc12, the Activity is reported as “inactive”.
For O=c1[nH]c2ccc(C3=NCCN3)cc2c2c1sc1ccccc12, the Activity was “inactive”.

Each compound was assayed on Nucleic Acid (assay: Binding affinity to calf thymus DNA assessed as change in melting temperature at drug/base pair ratio of 0.25 by UV-visible spectrophotometric analysis). Details: Bos taurus.
Assay type: nucleic-acid assay
Method in brief: as §1
Compound Cn1c(=O)c2sc3ccccc3c2c2cc(C3=NCCN3)ccc21 has a ΔTm of 10.7 °C.
Work on O=c1[nH]c2ccc(C3=NCCN3)cc2c2c1sc1cc(C3=NCCN3)ccc12 yielded a ΔTm of 22.4 °C.
O=c1[nH]c2ccc(C3=NCCN3)cc2c2c1sc1ccccc12 was tested, and the ΔTm was 18 °C.

The compounds below were run on Nucleic Acid (assay: Binding affinity to calf thymus DNA assessed as change in melting temperature at drug/base pair ratio of 0.5 by UV-visible spectrophotometric analysis). Details: Bos taurus.
Assay type: nucleic-acid assay
Method in brief: as §1
Compound Cn1c(=O)c2sc3ccccc3c2c2cc(C3=NCCN3)ccc21 has a ΔTm of 15.6 °C.

Each compound was assayed against T1, DNA topoisomerase 1 (Homo sapiens) (UniProt P11387) (assay: Inhibition of human topoisomerase 1-mediated supercoiled pUC19 plasmid DNA relaxation at 0.5 to 2 uM incubated for 45 mins followed by enzyme addition measured after 30 mins by agarose gel electrophoresis). Details: not given.
T1 sequence (whole entry): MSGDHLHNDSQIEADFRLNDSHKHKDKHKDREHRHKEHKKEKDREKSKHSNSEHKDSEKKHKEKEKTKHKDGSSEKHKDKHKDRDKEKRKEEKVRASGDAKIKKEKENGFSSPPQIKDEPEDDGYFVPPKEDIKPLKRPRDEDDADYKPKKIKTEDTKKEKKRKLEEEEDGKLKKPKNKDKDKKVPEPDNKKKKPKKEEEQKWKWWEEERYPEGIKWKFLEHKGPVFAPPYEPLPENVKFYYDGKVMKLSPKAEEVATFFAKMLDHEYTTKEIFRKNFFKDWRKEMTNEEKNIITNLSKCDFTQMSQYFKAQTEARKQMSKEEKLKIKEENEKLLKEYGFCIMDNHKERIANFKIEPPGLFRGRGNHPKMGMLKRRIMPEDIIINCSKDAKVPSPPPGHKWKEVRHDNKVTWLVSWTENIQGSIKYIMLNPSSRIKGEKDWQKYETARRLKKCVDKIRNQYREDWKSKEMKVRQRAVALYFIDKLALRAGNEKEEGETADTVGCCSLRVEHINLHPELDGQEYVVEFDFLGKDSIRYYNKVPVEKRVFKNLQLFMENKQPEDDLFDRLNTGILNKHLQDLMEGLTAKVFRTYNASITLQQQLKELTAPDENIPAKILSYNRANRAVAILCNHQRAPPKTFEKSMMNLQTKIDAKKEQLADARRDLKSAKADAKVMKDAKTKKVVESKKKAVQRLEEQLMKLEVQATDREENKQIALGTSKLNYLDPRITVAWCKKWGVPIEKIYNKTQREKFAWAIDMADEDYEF
Method in brief: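 Graded compound concentrations preincubated with supercoiled pUC19, then 4 units human topoisomerase I, 37 °C for 45 min in relaxation buffer; stopped with 0.25% SDS and 250 μg/mL proteinase K, 30 min at 50 °C; 1% agarose gel without ethidium bromide, 2 h at 120 V in TBE, then stained with ethidium bromide.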
Cn1c(=O)c2sc3ccccc3c2c2cc(C3=NCCN3)ccc21 was tested, and the inhibition was “Active”.
In the case of O=c1[nH]c2ccc(C3=NCCN3)cc2c2c1sc1cc(C3=NCCN3)ccc12, the inhibition is reported as “Active”.
O=c1[nH]c2ccc(C3=NCCN3)cc2c2c1sc1ccccc12 was tested, and the inhibition was “Active”.
